Assay outcomes: PubChem BioAssay, several laboratories
Only some compounds are listed: those with a hit (about 1.4% of all), similar ones and a draw of the others.
PERK inhibitor: blocks human PERK kinase; CHO PERK-DD fusion, SEAP luminescence translation reporter; inhibition, % at 5.6 µM; 220,000 tested, 0.17% active;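 active means inhibition above the mean inhibition of all tested compounds plus 3 SD, set separately per screening campaign, cut at about 2.9% in these data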;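 further: PERK kinase domain activated by AP20187 dimerizer at 100 nM; 0% = DMSO with dimerizer and 100% = rapamycin at 8.4 µM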
Platelet DG rel: platelet dense granule release activity; human platelet-rich plasma, SFLLRN dense granule ATP release, luminescence; inhibition, %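 (compounds screened at 7.5 µM in platelet-rich plasma)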; 300,000 tested, 0.22% active; AID 1663;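 active means mean replicate score, as percent of positive control, at or above 50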
STAT3 act-1: increases IL-6 driven STAT3 reporter signal; U3A cells, IL-6 STAT3-luciferase reporter, luminescence; 100% = signal with IL-6 EC80 alone; activation (% of control), % at 5.6 µM; 190,000 tested, 0.91% active;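 active means activation above the screen-wide mean of compound activation plus 3 SD, cut at about 130% in these data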;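 further: 0% = background luminescence of wells with medium and substrate only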
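Material: human U3A cells carrying STAT3-luciferase construct. Measured by: reporter luminescence signal. Timing: compound 1 h, then IL-6 6 h at 37 °C.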
STAT3 blocker: inhibitors of IL-6 induced STAT3 signaling. inhibition, % at 5.5 µM. U3A cells, IL-6 STAT3-luciferase reporter, luminescence; host cell line lacks STAT1. 190,000 tested, 0.89% active;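 active means inhibition above the mean inhibition across all screened compounds plus 3 SD, cut at about 44% in these data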;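 further: 0% = DMSO only wells and 100% = 100 µM nifuroxazide control wells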
STAT1 inh: reduces IFN-gamma driven STAT1 reporter signal. NIH 3T3 STAT1-luciferase reporter, luminescence. inhibition, % at 5.5 µM. 200,000 tested, 0.35% active;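 active means inhibition above a set limit, the mean inhibition across all tested compounds plus 3 SD, cut at about 34% in these data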;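 further: 0% = IFN-gamma with DMSO and 100% = IFN-gamma with 300 µM nifuroxazide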
STAT3 act-2: STAT3 activation, confirmation assay; U3A STAT3-luciferase reporter, IL-6 potentiation, luminescence; U3A cells lack STAT1; 100 means same as IL-6 alone; 1,200 tested, 64% active; shares compounds with STAT3 act-1; potentiation (% of control), % at 5.7 µM; AID 1267;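 active means percent activation of the STAT3 luciferase reporter above a set limit taken from the earlier primary screen, cut at about 130% in these data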;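 further: 0% = background signal of medium plus substrate and 100% = median of IL-6 with DMSO wells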
NFkB act 2: NF-kappaB activation in STAT3 activator counter-screen; shares compounds with STAT3 act-1; 1,200 tested, 11% active; human cells, NF-kappaB reporter activation; activation (% of control), % at 5.7 µM; in the data active means activation above about 120%;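 further: reporter induced by TNF-alpha stimulation; 100% = median of stimulated DMSO wells and 0% = no signal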
STAT1 act STAT3c: counter-screen for STAT3 activators: STAT1 activation; shares compounds with STAT3 act-1; activation (% of control), % at 5.7 µM; 1,200 tested, 13% active; NIH 3T3 STAT1-luciferase reporter, IFN-gamma, luminescence;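 active means activation above the solvent-only control well mean plus 3 SD, set per screening run, cut at about 120% in these data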;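 further: 100% = IFN-gamma with DMSO median signal so 100% means no change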
* = called active by the depositor; · = no result shown.

SMILES	PERK inhibitor	Platelet DG rel	STAT3 act-1	STAT3 blocker	STAT1 inh	STAT3 act-2	NFkB act 2	STAT1 act STAT3c
O=C(/C=C1\C(=O)Nc2ccccc21)/C=C1\C(=O)Nc2ccccc21	0	·	·	·	·	·	·	·
Cc1oc(/N=C/c2ccccc2O)c(C#N)c1C	2	-6	146*	-49	-5	157*	106	101
O=C(CN(Cc1ccc(F)cc1)C(=O)CCC(=O)Nc1nccs1)NCC1CCCO1 (stereo not drawn)	·	3	·	·	·	·	·	·
CCN1CCN(C(=O)c2cc3c(-c4ccc(Cl)cc4)nn(C)c3s2)CC1	0	-4	152*	-51	12	134*	97	91
COc1ccc(CNc2ccc3cn[nH]c3c2)c(OC)c1OC	-1	2	144*	-53	11	129	95	93
Cc1cc(C)c(S(=O)(=O)/N=C2/C=C(SCC(=O)O)C(=O)c3ccccc32)cc1C	1	·	139*	-37	6	135*	97	96
Cc1nc2sc3c(c2c(=O)[nH]1)CCC3	0	-3	98	9	-7	·	·	·
COc1ccccc1C(=O)NNC(=O)c1ccc(NC(=O)C(C)C)cc1	2	0	148*	-52	-9	153*	103	102
Cc1cccc(-c2noc(CN(C(=O)c3ccc4c(c3)OCO4)C(C)C)n2)c1	1	11	97	8	-1	·	·	·
CCOc1cc(CNc2ccc3cn[nH]c3c2)ccc1OC	-1	9	175*	-79	6	161*	99	100
CCOC(=O)c1ccc(NC(=S)N(CCN2CCCCCC2)Cc2cccs2)cc1	0	3	96	12	-6	·	·	·
NC(=O)c1ccc2nc(NC(=O)c3ccc(N)cc3)sc2c1	2	-1	88	17	-45	·	·	·
CCOC(=O)N/N=C(\C)c1ccc(-n2cnnn2)cc1	1	4	97	14	5	·	·	·
COc1ccccc1/C=N/NC(=O)C1=NNC(c2ccccc2)(c2ccccc2)C1	1	1	149*	-52	10	120	101	93
CCN(CC)S(=O)(=O)c1ccc(-c2nnc3sc4cccc(C)c4n23)cc1	0	4	148*	-54	4	160*	110	107
CC(C)(C)OC(=O)N/N=C/c1c[nH]c2ccccc12	0	3	139*	-50	-19	126	119	120
COC(=O)NNC(=O)c1ccccc1OC	1	4	148*	-60	-2	166*	114	107
Cc1cc(NC(=O)C(C)C)n(-c2nc3ccccc3s2)n1	0	7	143*	-40	-24	163*	116	117
Cc1cc(O)c(NC(=O)c2ccc(Br)o2)cc1C	1	-4	161*	-71	12	151*	115	95
Oc1ccc(N2CCN(c3ncnc4sc(-c5ccccc5)cc34)CC2)cc1	0	10	159*	-72	-7	122	92	97
C/[N+]([O-])=C/c1c(OCc2ccc(Cl)cc2Cl)ccc2ccccc12	1	0	138*	-31	-13	115	98	85
CCc1ccc(CCC(=O)Nc2ccc(Cl)cc2)o1	·	1	·	·	·	·	·	·
CCCCS(=O)(=O)Nc1ccc2cn[nH]c2c1	1	-21	143*	-47	-2	139*	101	99
O=C(O)c1[nH]c2ccccc2c1NS(=O)(=O)Cc1ccccc1	0	-5	155*	-57	-1	165*	103	94
CCOC(=O)c1c(C)oc2c1c1c(c3ccccc32)OCN(Cc2ccccn2)C1	0	-1	150*	-63	-7	126	99	93
SMILES	PERK inhibitor	Platelet DG rel	STAT3 act-1	STAT3 blocker	STAT1 inh	STAT3 act-2	NFkB act 2	STAT1 act STAT3c
CCOC(=O)C1=C(C)NC(C)=C(C(=O)OCC)C1c1cc2ccc(C)cc2[nH]c1=O	0	-4	143*	-46	8	129	92	99
COc1ccc(-c2nn(-c3ccccc3)cc2/C=N/NC(=O)c2ccc3c(c2)OCO3)cc1	0	5	90	19	-11	·	·	·
CCn1c(=NC(=O)c2ccco2)sc2cccc(F)c21	0	-1	144*	-48	-24	130	114	125*
COc1cc2c(cc1OC)-c1cc(NC3CCCC3)nc(=O)n1CC2	2	26	92	13	12	·	·	·
CCO[C@H]1OC(C(N)=O)=C[C@@H](C)[C@@H]1CCCO	1	0	·	·	5	·	·	·
CN(C)/C(=N\S(=O)(=O)c1ccc(Br)cc1)c1ccccc1	·	-1	·	·	·	·	·	·
Cc1ccc(C)c(NC2=NS(=O)(=O)c3ccccc32)c1	1	0	103	-1	2	·	·	·
COc1cccc(/C=C/C(=O)N2CCN(c3n[nH]c(=O)[nH]c3=O)CC2)c1OC	-1	1	104	5	0	·	·	·
S=C(Nc1ccc(Cl)cc1)Nc1cccc2cnccc12	0	13	147*	-49	9	144*	97	100
COc1ccc(-c2[nH]ncc2CN(C)CC2CCCCO2)cc1F (stereo not drawn)	0	16	102	-1	2	·	·	·
O=C(CSc1nc(C2CC2)nc2ccccc12)N1c2ccccc2Sc2ccc(C(F)(F)F)cc21	0	2	145*	-48	3	123	110	98
Cc1ccc2[nH]c(-c3cccc(F)c3)cc(=O)c2c1	0	1	142*	-54	-23	110	143*	116
Cc1cc(-c2nc3c4c5c(sc4[nH]c(=O)n3n2)CCC5)c(C)o1	1	-1	151*	-57	2	134*	97	94
O=C(c1ccccc1)N1CCN2C(=O)c3ccccc3C12c1ccc(Cl)cc1 (stereo not drawn)	-2	4	418*	-376	27	283*	112	75
CCC(C)Sc1nc2c([nH]c3ccccc32)c(=O)n1C (stereo not drawn)	1	5	166*	-75	12	124	103	100
O=C(COC(=O)c1ccc2c(c1)C(=O)N(Cc1ccncc1)C2=O)Nc1ccccc1[N+](=O)[O-]	0	-8	138*	-45	12	147*	107	96
CCOc1ccccc1NC(=O)Nc1ccc(CC#N)cc1	1	-3	·	·	·	·	·	·
Cc1ccc(C(=O)Nc2ccc(N3CCCC3)cc2)cc1	2	-2	99	4	-47	·	·	·
